Experimental data: ChEMBL document CHEMBL5696442, “Discovery of type II inhibitors of TGFβ-activated kinase 1 (TAK1) and mitogen-activated protein kinase kinase kinase kinase 2 (MAP4K2)” (J Med Chem, 2015)

Experiments:
[1] = biological target: T1, Kinase suppressor of Ras 1 (Homo sapiens) (UniProt Q8IVT5); experiment: Inhibition of KSR1 ACT labeling site harbouring SKNVFYDNGK in human A-375 cells at 5 uM by KiNativ Profiling analysis relative to control; format: cell-based
T1 sequence (whole entry): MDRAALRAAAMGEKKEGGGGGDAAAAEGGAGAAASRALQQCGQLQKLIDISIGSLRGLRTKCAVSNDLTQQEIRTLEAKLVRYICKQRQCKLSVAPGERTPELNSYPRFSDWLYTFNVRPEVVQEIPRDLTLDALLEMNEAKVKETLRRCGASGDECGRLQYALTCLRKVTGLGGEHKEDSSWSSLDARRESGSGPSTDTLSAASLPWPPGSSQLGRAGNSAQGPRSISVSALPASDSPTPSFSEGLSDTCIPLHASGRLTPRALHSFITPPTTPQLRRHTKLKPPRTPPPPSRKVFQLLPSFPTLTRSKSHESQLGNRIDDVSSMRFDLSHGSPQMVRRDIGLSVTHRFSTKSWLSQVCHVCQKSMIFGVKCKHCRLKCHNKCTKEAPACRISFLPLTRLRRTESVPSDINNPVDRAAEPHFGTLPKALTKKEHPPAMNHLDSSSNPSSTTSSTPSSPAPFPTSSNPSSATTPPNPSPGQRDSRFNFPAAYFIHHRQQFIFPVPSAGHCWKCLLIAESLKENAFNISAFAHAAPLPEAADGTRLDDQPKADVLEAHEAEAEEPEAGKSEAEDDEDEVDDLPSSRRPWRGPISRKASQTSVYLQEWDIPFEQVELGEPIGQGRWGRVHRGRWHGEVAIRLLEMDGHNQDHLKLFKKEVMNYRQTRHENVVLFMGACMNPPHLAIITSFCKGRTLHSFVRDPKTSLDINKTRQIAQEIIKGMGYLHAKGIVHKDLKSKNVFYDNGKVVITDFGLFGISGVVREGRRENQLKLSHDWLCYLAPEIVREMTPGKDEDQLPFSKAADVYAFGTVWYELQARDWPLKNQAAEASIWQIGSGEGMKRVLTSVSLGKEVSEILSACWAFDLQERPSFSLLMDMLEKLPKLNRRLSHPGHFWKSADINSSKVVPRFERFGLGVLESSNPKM

[2] = biological target: RAC-alpha serine/threonine-protein kinase (Homo sapiens) (UniProt P31749); experiment: Inhibition of AKT1 ATP Loop labeling site in human A-375 cells at 0.05 uM by KiNativ Profiling analysis relative to control; format: cell-based
Sequence of RAC-alpha serine/threonine-protein kinase (Homo sapiens) (P31749 whole entry): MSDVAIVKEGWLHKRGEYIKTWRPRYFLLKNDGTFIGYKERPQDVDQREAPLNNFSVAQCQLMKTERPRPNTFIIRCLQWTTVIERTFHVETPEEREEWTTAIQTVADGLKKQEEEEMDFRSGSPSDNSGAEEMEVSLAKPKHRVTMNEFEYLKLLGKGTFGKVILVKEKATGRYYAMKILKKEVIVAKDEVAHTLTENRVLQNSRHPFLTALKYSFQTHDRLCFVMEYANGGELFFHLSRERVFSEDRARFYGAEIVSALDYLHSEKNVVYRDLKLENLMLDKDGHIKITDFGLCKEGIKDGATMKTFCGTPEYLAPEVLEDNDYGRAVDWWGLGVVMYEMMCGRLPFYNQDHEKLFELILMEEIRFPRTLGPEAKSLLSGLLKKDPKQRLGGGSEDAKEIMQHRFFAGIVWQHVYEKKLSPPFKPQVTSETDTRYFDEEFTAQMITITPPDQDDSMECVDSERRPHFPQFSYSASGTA

[3] = biological target: Mitogen-activated protein kinase 14 (Homo sapiens, UniProt Q16539); experiment: Inhibition of p38 alpha in human A-375 cells at 0.5 uM by KiNativ Profiling analysis relative to control; format: cell-based
Sequence of Mitogen-activated protein kinase 14 (Q16539 whole entry): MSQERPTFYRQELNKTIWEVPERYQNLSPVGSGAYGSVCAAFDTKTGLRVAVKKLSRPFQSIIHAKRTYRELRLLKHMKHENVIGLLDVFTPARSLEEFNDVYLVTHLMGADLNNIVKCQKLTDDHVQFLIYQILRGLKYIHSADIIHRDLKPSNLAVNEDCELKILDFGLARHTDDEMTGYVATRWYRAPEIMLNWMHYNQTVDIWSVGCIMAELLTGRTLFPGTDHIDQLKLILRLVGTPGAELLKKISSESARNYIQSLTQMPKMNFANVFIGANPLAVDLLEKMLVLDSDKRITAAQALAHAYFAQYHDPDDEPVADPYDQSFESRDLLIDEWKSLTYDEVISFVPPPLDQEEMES

[4] = biological target: DNA-PK/Ku70/Ku85 (Homo sapiens) (UniProt P78527+P12956+P13010); experiment: Inhibition of DNAPK ATP labeling site harbouring GHDEREHPFLVKGGEDLR in human A-375 cells at 5 uM by KiNativ Profiling analysis relative to control; format: cell-based
Method in brief: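 A375 melanoma cells treated live with compound at 5 μM, then lysed. Lysates were labeled with a lysine-reactive ATP or ADP-biotin probe (KiNativ). Read-out is how well the compound protects each kinase labeling site from probe labeling.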

[5] = biological target: Dual specificity mitogen-activated protein kinase kinase 2 (Homo sapiens) (UniProt P36507); experiment: Inhibition of MAP2K2 Lys2 labeling site in human A-375 cells at 0.5 uM by KiNativ Profiling analysis relative to control; format: cell-based
Sequence of Dual specificity mitogen-activated protein kinase kinase 2 (Homo sapiens) (P36507 whole entry): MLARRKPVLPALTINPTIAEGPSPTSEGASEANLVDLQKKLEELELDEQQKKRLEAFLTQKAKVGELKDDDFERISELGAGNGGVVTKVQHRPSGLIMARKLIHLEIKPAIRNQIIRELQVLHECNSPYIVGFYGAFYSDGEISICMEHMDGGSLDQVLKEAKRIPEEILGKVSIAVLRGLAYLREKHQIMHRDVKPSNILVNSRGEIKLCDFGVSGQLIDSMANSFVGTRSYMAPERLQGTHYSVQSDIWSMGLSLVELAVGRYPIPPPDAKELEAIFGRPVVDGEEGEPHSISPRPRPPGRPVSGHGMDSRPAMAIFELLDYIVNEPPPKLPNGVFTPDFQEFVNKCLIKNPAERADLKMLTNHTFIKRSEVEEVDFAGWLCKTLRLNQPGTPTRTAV

[6] = biological target: Mitogen-activated protein kinase 10 (Homo sapiens, UniProt P53779); experiment: Inhibition of JNK3 Lys2 labeling site in human A-375 cells at 0.5 uM by KiNativ Profiling analysis relative to control; format: cell-based
Sequence of Mitogen-activated protein kinase 10 (P53779 whole entry): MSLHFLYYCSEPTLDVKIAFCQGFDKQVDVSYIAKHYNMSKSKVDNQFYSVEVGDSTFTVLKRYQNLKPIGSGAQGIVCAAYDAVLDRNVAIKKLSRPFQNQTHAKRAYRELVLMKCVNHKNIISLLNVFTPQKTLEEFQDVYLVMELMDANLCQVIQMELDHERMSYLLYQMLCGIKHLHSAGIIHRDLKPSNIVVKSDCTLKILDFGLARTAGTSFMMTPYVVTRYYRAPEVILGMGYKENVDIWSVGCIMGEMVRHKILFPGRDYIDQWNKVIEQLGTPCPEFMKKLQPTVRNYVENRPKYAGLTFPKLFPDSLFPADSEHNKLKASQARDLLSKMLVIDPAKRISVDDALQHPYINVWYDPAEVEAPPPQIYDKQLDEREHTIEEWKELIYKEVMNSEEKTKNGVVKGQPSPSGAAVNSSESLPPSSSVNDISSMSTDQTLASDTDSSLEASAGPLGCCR

[7] = biological target: Serine/threonine-protein kinase WNK1 (Homo sapiens) (UniProt Q9H4A3); experiment: Inhibition of Wnk1 ACT labeling site in human A-375 cells at 0.05 uM by KiNativ Profiling analysis relative to control; format: cell-based
[8] = biological target: Serine/threonine-protein kinase B-raf (Homo sapiens, UniProt P15056); experiment: Inhibition of BRAF (unknown origin) Lys2 labeling site by KiNativ Profiling analysis
Sequence of Serine/threonine-protein kinase B-raf (P15056 whole entry): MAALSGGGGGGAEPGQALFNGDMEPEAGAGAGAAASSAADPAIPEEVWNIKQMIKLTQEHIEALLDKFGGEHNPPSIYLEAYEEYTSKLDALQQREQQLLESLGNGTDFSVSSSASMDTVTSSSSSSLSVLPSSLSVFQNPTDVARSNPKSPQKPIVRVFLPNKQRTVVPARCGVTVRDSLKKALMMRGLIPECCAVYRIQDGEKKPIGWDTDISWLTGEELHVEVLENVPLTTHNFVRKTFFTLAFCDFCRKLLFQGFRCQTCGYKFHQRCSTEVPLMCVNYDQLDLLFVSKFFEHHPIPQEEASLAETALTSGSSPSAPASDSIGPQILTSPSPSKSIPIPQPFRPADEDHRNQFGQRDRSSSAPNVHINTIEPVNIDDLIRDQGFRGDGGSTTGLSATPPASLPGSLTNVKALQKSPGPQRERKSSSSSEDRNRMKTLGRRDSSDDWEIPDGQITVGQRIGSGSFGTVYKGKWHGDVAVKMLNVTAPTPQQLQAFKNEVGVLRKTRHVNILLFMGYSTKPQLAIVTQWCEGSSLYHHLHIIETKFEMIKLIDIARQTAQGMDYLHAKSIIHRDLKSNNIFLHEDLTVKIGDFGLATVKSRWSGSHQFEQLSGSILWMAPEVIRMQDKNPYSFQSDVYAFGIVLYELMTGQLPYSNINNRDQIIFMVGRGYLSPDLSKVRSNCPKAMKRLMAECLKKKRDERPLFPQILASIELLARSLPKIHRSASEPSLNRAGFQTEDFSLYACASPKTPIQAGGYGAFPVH

[9] = biological target: Tyrosine-protein kinase Yes (Homo sapiens) (UniProt P07947); experiment: Inhibition of YES ACT labeling site in human A-375 cells at 0.5 uM by KiNativ Profiling analysis relative to control; format: cell-based
Sequence of Tyrosine-protein kinase Yes (Homo sapiens) (P07947 2-543 limits assumed): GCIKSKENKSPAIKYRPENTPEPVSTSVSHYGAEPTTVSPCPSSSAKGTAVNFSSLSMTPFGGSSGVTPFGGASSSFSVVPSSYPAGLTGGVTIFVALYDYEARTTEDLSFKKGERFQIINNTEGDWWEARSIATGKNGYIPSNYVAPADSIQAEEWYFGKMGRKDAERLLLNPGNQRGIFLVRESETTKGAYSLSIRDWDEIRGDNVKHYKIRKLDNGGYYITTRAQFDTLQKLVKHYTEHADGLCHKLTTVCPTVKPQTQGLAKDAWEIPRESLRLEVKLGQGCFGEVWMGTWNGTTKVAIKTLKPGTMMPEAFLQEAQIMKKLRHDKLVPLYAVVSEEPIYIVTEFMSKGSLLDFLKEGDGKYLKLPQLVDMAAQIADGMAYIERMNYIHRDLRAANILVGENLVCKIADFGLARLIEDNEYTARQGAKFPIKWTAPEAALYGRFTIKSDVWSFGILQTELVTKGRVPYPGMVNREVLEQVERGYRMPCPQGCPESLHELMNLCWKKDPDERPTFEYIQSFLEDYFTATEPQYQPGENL

[10] = biological target: T2, Mitogen-activated protein kinase 12 (Homo sapiens) (UniProt P53778); experiment: Inhibition of p38 gamma Lys2 labeling site in human A-375 cells at 0.5 uM by KiNativ Profiling analysis relative to control; format: cell-based
T2 sequence (whole entry): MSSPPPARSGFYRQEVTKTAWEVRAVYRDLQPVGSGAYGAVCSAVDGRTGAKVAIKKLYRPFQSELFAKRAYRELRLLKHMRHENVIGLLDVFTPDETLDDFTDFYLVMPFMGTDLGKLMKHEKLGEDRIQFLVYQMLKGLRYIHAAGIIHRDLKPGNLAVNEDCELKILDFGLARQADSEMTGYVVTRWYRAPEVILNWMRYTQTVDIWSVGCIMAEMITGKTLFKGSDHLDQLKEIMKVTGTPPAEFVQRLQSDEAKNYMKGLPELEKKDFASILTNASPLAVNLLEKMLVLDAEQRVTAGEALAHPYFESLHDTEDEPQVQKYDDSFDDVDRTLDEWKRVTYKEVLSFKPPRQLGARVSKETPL

[11] = biological target: Tyrosine-protein kinase Lyn (Homo sapiens, UniProt P07948); experiment: Inhibition of LYN Lys1 labeling site in human A-375 cells at 0.5 uM by KiNativ Profiling analysis relative to control; format: cell-based
Sequence of Tyrosine-protein kinase Lyn (P07948 2-512 limits assumed): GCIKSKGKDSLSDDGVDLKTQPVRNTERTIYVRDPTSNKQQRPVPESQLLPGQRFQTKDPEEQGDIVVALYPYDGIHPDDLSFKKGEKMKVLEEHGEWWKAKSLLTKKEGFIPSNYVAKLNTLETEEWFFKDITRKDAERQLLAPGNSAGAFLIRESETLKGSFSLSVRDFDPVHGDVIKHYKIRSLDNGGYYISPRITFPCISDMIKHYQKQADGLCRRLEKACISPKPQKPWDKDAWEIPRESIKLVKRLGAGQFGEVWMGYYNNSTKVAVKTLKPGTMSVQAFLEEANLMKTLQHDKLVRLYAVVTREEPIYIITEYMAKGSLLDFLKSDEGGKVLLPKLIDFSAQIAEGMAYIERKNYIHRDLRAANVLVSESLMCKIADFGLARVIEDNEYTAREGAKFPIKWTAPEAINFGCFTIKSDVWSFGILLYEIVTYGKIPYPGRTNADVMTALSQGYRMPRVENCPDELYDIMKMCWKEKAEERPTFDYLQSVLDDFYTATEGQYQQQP

In the case of `CCN1CCN(Cc2ccc(NC(=O)c3ccc(C)c(/C=C/c4cnc5[nH]ccc5c4OC)c3)cc2C(F)(F)F)CC1`, the inhibition [1] is reported as 12.2%, the inhibition [2] is reported as 9.8% and the inhibition [3] is reported as 69.2%. It also gave an inhibition [4] of 13.8%, an inhibition [5] of 1.8% and an inhibition [6] of 40.6%. The inhibition [7] was 10.1%, the IC50 [8] was over 10 µM and the inhibition [9] was 72.6%. The inhibition [10] was 25.2% and the inhibition [11] was over 95%.

Compound `CCN1CCN(Cc2ccc(NC(=O)c3ccc(C)c(Oc4ccnc5[nH]ccc45)c3)cc2C(F)(F)F)CC1` has an inhibition [1] of 32.1%, an inhibition [2] of -7.9% and an inhibition [3] of 51.9%. The inhibition [4] was 17.1%, the inhibition [5] was -3.9% and the inhibition [6] was 73.7%. It also gave an inhibition [7] of 10.3%, an IC50 [8] of over 10 µM and an inhibition [9] of 36.5%. For the same compound, the inhibition [10] was 86.2% and the inhibition [11] was 90.5%.
